How the values were obtained:
HeLa = test: Cytotoxicity against human HeLa cells after 2 days; format: functional, cell-based; conditions: 48 h
L1210 = test: Cytotoxicity against mouse L1210 cells after 2 days; format: functional, cell-based; conditions: L1210, 48 h
Outline: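 Cells were incubated with the compounds at 37 °C for two days, then counted on a Coulter counter. IC50 is the concentration that inhibits cell proliferation by 50%.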

[1] = Cytotoxicity against human Molt4/C8 cells after 2 days; conditions: MOLT-4, 48 h
FM3A = test: Cytotoxicity against mouse FM3A0 cells after 2 days; format: functional, cell-based; conditions: 48 h
CCRF-CEM = test: Cytotoxicity against human CEM cells after 2 days; format: functional, cell-based; conditions: 48 h
Bos taurus = species: Bos taurus; test: Displacement of [3H]colchicine from bovine tubulin at 5 uM
Outline: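 Reaction mixtures held 1 μM bovine brain tubulin, 5 μM [3H]colchicine and 5 μM test compound. Inhibition of radiolabelled colchicine binding to tubulin is expressed as percent inhibition.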

K562 [2] = test: Cell cycle arrest in human K562 cells assessed as accumulation at S phase at 16 nM after 24 hrs by flow cytometry; format: functional
Outline: (§1)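 K562 leukaemia cells were cultured for 24 h with compound at one fixed concentration. DNA content per cell was measured by the standard propidium iodide procedure and flow cytometry. Proportions of cells in the sub-G0–G1 (apoptotic), G0–G1, S and G2–M peaks were compared with an untreated control.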

K562 [3] = test: Cell cycle arrest in human K562 cells assessed as accumulation at G1 phase at 16 nM after 24 hrs by flow cytometry; format: functional; outline: as §1
[4] = Inhibition of bovine tubulin polymerization; design: species or system Bos taurus
Outline: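 Purified bovine brain tubulin (10 μM) in glutamate buffer was preincubated with varying compound concentrations at 30 °C, then cooled to 0 °C. GTP was added and the mixture warmed to 30 °C in a recording spectrophotometer. Assembly was followed by turbidity.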

K562 [5] = test: Cell cycle arrest in human K562 cells assessed as accumulation at sub-G0/G1 phase at 16 nM after 24 hrs by flow cytometry; format: functional; outline: as §1
K562 [6] = test: Cell cycle arrest in human K562 cells assessed as accumulation at G2 phase at 16 nM after 24 hrs by flow cytometry; format: functional; outline: as §1
K562 [7] = test: Cell cycle arrest in human K562 cells assessed as accumulation at G1 phase at 420 nM after 24 hrs by flow cytometry; format: functional
K562 [8] = test: Cell cycle arrest in human K562 cells assessed as accumulation at G2 phase at 420 nM after 24 hrs by flow cytometry; format: functional
K562 [9] = test: Cell cycle arrest in human K562 cells assessed as accumulation at sub-G0/G1 phase at 420 nM after 24 hrs by flow cytometry; format: functional
K562 [10] = test: Cell cycle arrest in human K562 cells assessed as accumulation at S phase at 420 nM after 24 hrs by flow cytometry; format: functional
K562 [11] = test: Cell cycle arrest in human K562 cells assessed as accumulation at sub-G0/G1 phase at 530 nM after 24 hrs by flow cytometry; format: functional; outline: as §1
K562 [12] = test: Cell cycle arrest in human K562 cells assessed as accumulation at G2 phase at 530 nM after 24 hrs by flow cytometry; format: functional; outline: as §1
K562 [13] = test: Cell cycle arrest in human K562 cells assessed as accumulation at G1 phase at 530 nM after 24 hrs by flow cytometry; format: functional; outline: as §1
K562 [14] = test: Cell cycle arrest in human K562 cells assessed as accumulation at S phase at 530 nM after 24 hrs by flow cytometry; format: functional; outline: as §1
K562 [15] = test: Cell cycle arrest in human K562 cells assessed as accumulation at S phase at 230 nM after 24 hrs by flow cytometry; format: functional; outline: as §1
K562 [16] = test: Cell cycle arrest in human K562 cells assessed as accumulation at G1 phase at 230 nM after 24 hrs by flow cytometry; format: functional; outline: as §1
K562 [17] = test: Cell cycle arrest in human K562 cells assessed as accumulation at sub-G0/G1 phase at 230 nM after 24 hrs by flow cytometry; format: functional; outline: as §1
K562 [18] = test: Cell cycle arrest in human K562 cells assessed as accumulation at G2 phase at 230 nM after 24 hrs by flow cytometry; format: functional; outline: as §1

SMILES | IC50 (HeLa) | IC50 (L1210) | IC50 [1] | IC50 (FM3A) | IC50 (CCRF-CEM) | other results
COc1ccc2cc(C(OC)c3cc(OC)c(OC)c(OC)c3)oc2c1 (stereo not drawn) | 4.4 µM | > 10 µM | > 10 µM | > 10 µM | > 10 µM | –
COc1ccc2cc(Cc3cc(OC)c(OC)c(OC)c3)oc2c1 | 0.68 µM | 2.3 µM | 0.77 µM | 2.6 µM | 1.5 µM | –
COc1cc(C(=O)c2oc3cc(O)ccc3c2C)cc(OC)c1OC | 0.26 µM | > 10 µM | 1.3 µM | > 10 µM | 4.3 µM | –
COc1cc(C(=O)c2cc3ccc(OC)c(O)c3o2)cc(OC)c1OC | > 10 µM | > 10 µM | > 10 µM | > 10 µM | > 10 µM | –
CCOc1ccc2c(C)c(C(=O)c3cc(OC)c(OC)c(OC)c3)oc2c1 | 0.0063 µM | 0.002 µM | 0.0012 µM | 0.0028 µM | 0.0028 µM | Activity (Bos taurus): 96%; Activity (K562 [2]): 25.34%; Activity (K562 [3]): 3.67%; IC50 [4]: 0.43 µM; Activity (K562 [5]): 13.24%; Activity (K562 [6]): 70.99%
COc1cc(C(=O)c2cc3ccccc3o2)cc(OC)c1OC | – | > 10 µM | 8 µM | > 10 µM | > 10 µM | –
COc1cc(C(=O)c2cc3cccc(O)c3o2)cc(OC)c1OC | > 10 µM | > 10 µM | > 10 µM | > 10 µM | > 10 µM | –
COc1cc(C(=O)c2cc3ccc(O)cc3o2)cc(OC)c1OC | > 10 µM | > 10 µM | > 10 µM | > 10 µM | > 10 µM | –
COc1cc(C(=O)c2oc3cccc(OC)c3c2C)cc(OC)c1OC | 0.34 µM | 0.59 µM | 0.2 µM | 0.57 µM | 0.49 µM | Activity (Bos taurus): 66%; IC50 [4]: 1.8 µM; Activity (K562 [7]): 7.7%; Activity (K562 [8]): 50.2%; Activity (K562 [9]): 21.24%; Activity (K562 [10]): 42.1%
COc1cc(C(=O)c2cc3cc(OC)c(OC)c(OC)c3o2)cc(OC)c1OC | > 10 µM | > 10 µM | > 10 µM | > 10 µM | > 10 µM | –
COc1cc(C(=O)c2oc3cccc(O)c3c2C)cc(OC)c1OC | 0.13 µM | 0.48 µM | 0.084 µM | 0.33 µM | 0.1 µM | Activity (Bos taurus): 85%; Activity (K562 [11]): 7.6%; IC50 [4]: 0.57 µM; Activity (K562 [12]): 65.12%; Activity (K562 [13]): 8.52%; Activity (K562 [14]): 26.37%
COc1cc(C(=O)c2cc3cc(C)ccc3o2)cc(OC)c1OC | > 0.01 µM | 7.1 µM | 2.5 µM | 8.4 µM | 7.2 µM | –
COc1cc(C(=O)c2cc3cc(O)ccc3o2)cc(OC)c1OC | > 10 µM | > 10 µM | > 10 µM | > 10 µM | > 10 µM | –
COc1ccc2oc(C(=O)c3cc(OC)c(OC)c(OC)c3)c(C)c2c1 | – | 2.3 µM | 1.9 µM | 4.4 µM | 0.4 µM | Activity (K562 [15]): 40.38%; Activity (Bos taurus): 65%; IC50 [4]: 1.2 µM; Activity (K562 [16]): 1.44%; Activity (K562 [17]): 18.18%; Activity (K562 [18]): 58.18%
COc1cc(C(=O)c2oc3ccccc3c2C)cc(OC)c1OC | 0.89 µM | 2.1 µM | 1.3 µM | 2.1 µM | 2 µM | –
COc1ccc2c(N(C)C)c(C(=O)c3cc(OC)c(OC)c(OC)c3)oc2c1 | – | – | 0.048 µM | – | – | –

Reference: ChEMBL document CHEMBL1152591, “Design, synthesis and structure-activity relationship of 2-(3',4',5'-trimethoxybenzoyl)-benzo[b]furan derivatives as a novel class of inhibitors of tubulin polymerization” (Bioorg Med Chem, 2009)
